Measurements: ChEMBL document CHEMBL1147788, “Design, synthesis, and preliminary biological evaluation of 2,3-dihydro-3-hydroxymethyl-1,4-benzoxazine derivatives” (2006)
Active and inactive are the calls of the source. The rule behind the calls is not given here.

Key:
[1] = test system: HUVEC; experiment: Induction of HUVEC cell line apoptosis at 100 uM; format: functional, cell-based; details: Homo sapiens
Procedure, shortened: (§1)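 HUVECs in MCDB131 with 10% fetal calf serum and […] bFGF, passages 10–20. Apoptosis induced by growth-factor deprivation. Cells cultured with or without compound at 25–200 µM for 24 and 48 h. Means ± SE of three independent experiments versus control.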

[2] = test system: A549; experiment: Antiproliferative activity against human A549 cell line by MTT assay; format: functional, cell-based
Procedure, shortened: (§2)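 A549 cells grown in medium with or without compound at 50–400 µM for 24 and 48 h; viability read by MTT assay and expressed as percent of vehicle (DMSO) control. Means ± SE of three independent experiments; significance tested against control.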

[3] = test system: HUVEC; experiment: Induction of HUVEC cell line apoptosis at 50 uM; format: functional, cell-based; details: Homo sapiens; procedure, shortened: as §1
[4] = test system: HUVEC; experiment: Induction of HUVEC cell line apoptosis at 200 uM; format: functional, cell-based; details: Homo sapiens; procedure, shortened: as §1
[5] = test system: HUVEC; experiment: Induction of HUVEC cell line apoptosis at 25 uM; format: functional, cell-based; details: Homo sapiens; procedure, shortened: as §1
[6] = test system: A549; experiment: Decrease in viability of human A549 cell line at 200 uM after 48 hrs relative to control by MTT assay; format: functional; procedure, shortened: as §2
[7] = test system: A549; experiment: Decrease in viability of human A549 cell line at 400 uM after 24 hrs relative to control by MTT assay; format: functional; procedure, shortened: as §2
[8] = test system: A549; experiment: Decrease in viability of human A549 cell line at 400 uM after 48 hrs relative to control by MTT assay; format: functional; procedure, shortened: as §2
[9] = test system: A549; experiment: Antiproliferative activity against human A549 cell line at 400 uM after 48 hrs by MTT assay; format: functional, cell-based; procedure, shortened: as §2
[10] = test system: A549; experiment: Antiproliferative activity against human A549 cell line at 200 uM after 48 hrs by MTT assay; format: functional, cell-based; procedure, shortened: as §2
[11] = test system: A549; experiment: Antiproliferative activity against human A549 cell line at 400 uM after 24 hrs by MTT assay; format: functional, cell-based; procedure, shortened: as §2
[12] = test system: A549; experiment: Decrease in viability of human A549 cell line at 50 uM after 48 hrs relative to control by MTT assay; format: functional, cell-based; procedure, shortened: as §2
[13] = test system: A549; experiment: Decrease in viability of human A549 cell line at 200 uM after 24 hrs relative to control by MTT assay; format: functional, cell-based; procedure, shortened: as §2
[14] = test system: HUVEC; experiment: Inhibition of HUVEC cell line apoptosis at 200 uM; format: functional, cell-based; details: Homo sapiens; procedure, shortened: as §1
[15] = test system: HUVEC; experiment: Inhibition of HUVEC cell line apoptosis at 50 uM; format: functional, cell-based; details: Homo sapiens; procedure, shortened: as §1
[16] = test system: HUVEC; experiment: Inhibition of HUVEC cell line apoptosis at 100 uM; format: functional, cell-based; details: Homo sapiens; procedure, shortened: as §1

Compound | Activity [1] | Activity [2] | Activity [3] | Activity [4] | Activity [5] | Activity [6] | Activity [7] | Activity [8] | Activity [9] | Activity [10] | Activity [11] | Activity [12] | Activity [13] | Activity [14] | Activity [15] | Activity [16]
Cc1ccc2c(c1)NC(CO)CO2 (stereo unspecified) | Active | inactive | Active | Active | Active |  |  |  |  |  |  |  |  |  |  | 
CC(C)(C)c1ccc2c(c1)NC(CO)CO2 (stereo unspecified) | Active |  | Active | Active | Active | 72.6% | 77.8% | 59.5% |  |  |  |  |  |  |  | 
OCC1COc2ccc(Cl)cc2N1 (stereo unspecified) | Active |  | Active | Active | Active |  |  |  | Active | Active |  |  |  |  |  | 
OCC1COc2c(Cl)cc(Cl)cc2N1 (stereo unspecified) | Active |  | Active | Active | Active | Active |  |  | Active |  | Active | Active | Active |  |  | 
OCC1COc2c(Cl)cccc2N1 (stereo unspecified) | Active | inactive | Active | Active | Active |  |  |  |  |  |  |  |  |  |  | 
OCC1COc2ccccc2N1 (stereo unspecified) | Active | inactive | Active | Active | Active |  |  |  |  |  |  |  |  |  |  | 
Nc1ccc2c(c1)NC(CO)CO2 (stereo unspecified) |  | inactive |  |  |  |  |  |  |  |  |  |  |  | Active | Active | Active
